Measurements taken from publication PMC9532374 (Cancer research, 2022).

Experiments:
human neutrophils [1] = assay: Viability of human neutrophils; assay type: cell-based; conditions: four-hour treatment, 10 μM
PAD = PAD (Mus musculus, UniProt Q9Z183); assay: PAD activity assay in BM neutrophils of tumor-bearing mice; assay type: cell-based; conditions: BM Ly6G+ cells pretreated for 2h with GSK484
Procedure, shortened: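 Bone marrow Ly6G+ cells (MACS) from tumor-free or tumor-bearing mice were pretreated for 2 h with inhibitor. Cells were lysed at 1×10^8 cells/mL and lysates incubated with 10 mM BAEE for 30 min at 37°C. Colour reagent (acids, ammonium iron sulfate, DAMO, thiosemicarbazide) was added, samples heated at 95–100°C for 15 min, and absorbance read at 540 nm.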

CXCR2 [2] = assay: CXCR2 surface expression on neutrophils differentiated in vitro from HPC; assay type: cell-based, mouse; conditions: 10 μM
Procedure, shortened: (§1)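 Bone marrow hematopoietic progenitors were lineage-depleted and cultured in RPMI with GM-CSF (20 ng/mL), with or without 25% LLC tumor explant supernatant and with or without 10 μM test compound. The supernatant came from ~1.5 cm tumors, minced, incubated overnight at 37°C and 0.22 μm filtered. Surface CXCR2/CXCR4 was measured by flow cytometry.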

CXCR2 [3] = assay: CXCR2 expression in human PB neutrophils; assay type: cell-based
Procedure, shortened: (§2)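 Peripheral blood neutrophils came from healthy donors or cancer patients. They were collected at the Histopaque 1.077/1.119 interphase after double-density gradient centrifugation, followed by RBC lysis, with CD15 staining to confirm purity. Cells were exposed to 10 μM test compound for 1–4 h. Receptor mRNA was measured by SYBR Green qPCR normalized to β-actin, and surface level by flow cytometry.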

human neutrophils [4] = assay: Chemotaxis of human neutrophils toward IL-8; assay type: cell-based; conditions: 10 μM for 4h
Procedure, shortened: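 Human neutrophils were treated with 10 μM test compound for 4 h. They were then placed in a 3 μm pore Transwell, 0.1 × 10^6 cells in Advanced RPMI in the insert, with chemoattractant in medium below. After 1 h at 37°C and 5% CO2, migrated cells in the bottom well were counted.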

Mouse HPC = assay: HPC differentiation in vitro with GM-CSF with or without LLC TES; assay type: cell-based; conditions: 10 μM; presence or absence of TES; 5 days of culture
Procedure, shortened: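 Bone marrow HPC from WT or PAD4 KO mice were lineage-depleted and differentiated in RPMI with GM-CSF (20 ng/mL), with or without 25% LLC explant supernatant and with or without 10 μM test compound, for 5 days. Proportion and absolute number of Ly6G+ cells were determined by flow cytometry in Aqua-negative cells.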

mouse neutrophils = assay: Viability / toxicity in mouse neutrophils; assay type: cell-based
CXCR4 [5] = assay: CXCR4 surface expression on neutrophils differentiated in vitro from HPC; assay type: cell-based, mouse; conditions: 10 μM
Procedure, shortened: as §1

CD4+ T cells = assay: IFN-γ production by human T cells; assay type: cell-based; conditions: 10 μM pre-treatment; 5h stimulation
Procedure, shortened: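 Peripheral blood mononuclear cells from healthy donors or multiple myeloma patients were Ficoll-Paque isolated. Cells were pre-treated with 10 μM test compound or DMSO vehicle, then stimulated for 5 h with a cell stimulation cocktail with or without protein transport inhibitors. IFN-γ and IL-2 were measured by flow cytometry in gated CD4+ and CD8+ T cells.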

Ly6G+ cells = assay: Suppression assay with Ly6G+ cells generated from HPC in the presence of TES; assay type: cell-based, mouse
CXCR4 [6] = assay: CXCR4 expression in human PB neutrophils; assay type: cell-based
Procedure, shortened: as §2

T cells = assay: T cell proliferation, human PB MNC stimulated with CD3/CD28 Dynabeads; assay type: cell-based; conditions: 10 μM pre-treatment 2h; healthy donors or cancer patients; 72h
Procedure, shortened: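 Peripheral blood mononuclear cells (Ficoll-Paque; healthy donors or multiple myeloma patients) were labeled with CellTrace Far Red. Cells were pre-treated for 2 h with 10 μM test compound or DMSO vehicle and stimulated with CD3/CD28 Dynabeads for 72 h. Dye dilution was read by flow cytometry in gated CD4+ and CD8+ T cells.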

BM neutrophils = assay: Transwell chemotaxis of mouse neutrophils toward CXCL1; assay type: cell-based
Procedure, shortened: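 Bone marrow Ly6G+ neutrophils were MACS-isolated (>95% pure) and pre-incubated with 10 μM test compound for 2 h. They were placed in a 3 μm Transwell, 0.1 × 10^6 cells on top, with CXCL1 in Advanced RPMI below. After 1 h at 37°C, migrated cells were counted. Spontaneously migrating cells were subtracted.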

LL2 tumors = assay: LL2 tumor model in mice; assay type: in vivo, mouse
LL2 = assay: Viability of LL2 tumor cell line in vitro; assay type: cell-based, mouse
B16F10 = assay: Viability of B16F10 tumor cell line in vitro; assay type: cell-based, mouse
CXCR2 [7] = assay: CXCR2 surface expression on Ly6G+ cells from treated LL2-bearing mice; assay type: in vivo, mouse; conditions: JBI-589 treated LL2-bearing mice
Procedure, shortened: (§3)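 LL2 cells (0.3× 10^6) were injected s.c. into the right flank. Mice received test compound at 50 mg/kg b.i.d. daily by oral gavage. Cells were Fc-blocked for 10 min, then antibody-stained for 20 min on ice with Live/Dead Aqua. Surface receptor was measured by flow cytometry on CD45+CD11b+Ly6G+ cells.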

[8] = test system: BM and spleen neutrophils; assay type: in vivo, mouse; conditions: neutrophils from JBI-589-treated LL2-bearing mice re-stimulated in vitro with LL2 cell supernatant
histone H3 = assay: PMA-induced citrullination of histone H3 in mouse neutrophils; assay type: cell-based; conditions: in vitro
[9] = Pharmacokinetic study in mice, oral; assay type: in vivo, Balb/c male mice; conditions: 10 mg/kg via oral gavage
Procedure, shortened: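 Male Balb/c mice (6–8 weeks, 22–25 g) received 10 mg/kg test compound by oral gavage, as a suspension in Tween-80 and 0.5% methyl cellulose. Sparse blood sampling (~100 μL; three mice per point) was done at 0.25–24 h into K2EDTA tubes. Plasma was separated by centrifugation at 10,000 rpm for 5 min at 4°C.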

M-MDSC, TAM, PMN-MDSC = assay: Suppression assay with myeloid cells isolated from treated mice; assay type: in vivo, mouse; conditions: cells from JBI-589-treated mice
CXCR4 [10] = assay: CXCR4 surface expression on Ly6G+ cells from treated LL2-bearing mice; assay type: in vivo, mouse; conditions: JBI-589 treated LL2-bearing mice
Procedure, shortened: as §3

M-MDSC, TAMs = assay: Gene expression in spleen M-MDSC or TAMs treated in vitro; assay type: cell-based, mouse; conditions: in vitro treatment of spleen M-MDSC or TAMs from LL2-bearing mice
CXCR2 [11] = assay: CXCR2 expression on neutrophils treated with JBI-589 in vitro; assay type: cell-based
B16F10 tumors = assay: B16F10 tumor model in mice; assay type: in vivo, mouse; conditions: B16F10-bearing mice; 50 mg/kg b.i.d., daily, oral gavage
Procedure, shortened: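 Male and female mice, 6–8 weeks old, were given 0.3× 10^6 B16F10 cells s.c. into the right flank. Cells were grown in DMEM with 10% FBS and were Mycoplasma-negative. Test compound was given by oral gavage. Read-out was the kinetics of primary tumor growth.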

[12] = 10 μM for 4h, healthy donors and cancer patients, flow cytometry

Sequence of PAD (Q9Z183 whole entry): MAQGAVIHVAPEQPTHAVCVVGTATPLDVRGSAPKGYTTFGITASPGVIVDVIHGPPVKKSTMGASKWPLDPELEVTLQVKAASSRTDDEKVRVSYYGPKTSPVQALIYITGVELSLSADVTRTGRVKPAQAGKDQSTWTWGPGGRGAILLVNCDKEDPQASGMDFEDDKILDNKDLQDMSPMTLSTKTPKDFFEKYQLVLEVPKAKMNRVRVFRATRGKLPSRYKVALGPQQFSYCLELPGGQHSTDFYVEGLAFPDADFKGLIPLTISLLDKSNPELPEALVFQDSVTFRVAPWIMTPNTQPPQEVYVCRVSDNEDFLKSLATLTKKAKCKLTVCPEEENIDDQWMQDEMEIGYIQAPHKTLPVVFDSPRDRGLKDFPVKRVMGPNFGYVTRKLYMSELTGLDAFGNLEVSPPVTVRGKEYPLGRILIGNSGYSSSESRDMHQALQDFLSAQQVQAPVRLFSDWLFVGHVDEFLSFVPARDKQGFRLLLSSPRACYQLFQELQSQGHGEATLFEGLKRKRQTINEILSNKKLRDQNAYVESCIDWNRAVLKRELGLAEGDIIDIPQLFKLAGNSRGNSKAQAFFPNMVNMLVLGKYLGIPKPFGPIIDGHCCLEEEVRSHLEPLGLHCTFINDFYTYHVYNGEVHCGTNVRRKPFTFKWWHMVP

## COc1cc(C(=O)N2CC[C@@H](O)[C@@H](N)C2)cc2nc(-c3cc4ccccc4n3CC3CC3)n(C)c12 [GSK484]
Human neutrophils [1]
  viability of neutrophils: did not affect viability
PAD
  tumor-induced up-regulation of PAD activity in PMN: completely abrogated
CXCR2 [2]; with LLC TES
  up-regulation of CXCR2 in the presence of TES: abrogated up-regulation of CXCR2
CXCR2 [2]; without TES
  baseline CXCR2 expression: reduced baseline CXCR2 expression
CXCR2 [3]; [12]
  CXCR2 receptor expression in neutrophils: dramatically reduced
CXCR2 [3]; 4h after treatment, 10 μM, HD neutrophils, time course
  CXCR2 receptor (surface) level: significant downregulation
CXCR2 [3]; one-hour treatment, 10 μM, HD neutrophils
  surface level of CXCR2 protein: not affecting
CXCR2 [3]; one-hour treatment, 10 μM, HD neutrophils, qPCR
  CXCR2 gene expression: significantly downregulated
Human neutrophils [4]
  chemotaxis of neutrophils toward IL-8: decreased chemotaxis
Mouse HPC
  HPC differentiation (proportion and absolute number of Ly6G+ cells): had no effect
Mouse neutrophils; mouse neutrophils
  viability of neutrophils: did not affect
CXCR4 [5]; with LLC TES
  CXCR4 expression in the presence of TES: reduced its expression in the presence of TES
CXCR4 [5]; without TES
  CXCR4 expression in control: slightly decreased
CD4+ T cells
  IFN-γ production by CD4+ T cells: reduced IFN-γ production
Ly6G+ cells; inhibitor present during HPC differentiation
  immune suppressive activity of Ly6G+ cells generated in the presence of TES: did not abrogate
CXCR4 [6]; 10 μM for 1–4h, HD neutrophils
  gene or protein expression of CXCR4: did not affect
CXCR4 [6]; [12]
  neutrophil CXCR4 receptor expression: did not affect expression
T cells
  T cell proliferation: slightly decreased
BM neutrophils; BM neutrophils pre-incubated with 10 μM for 2h
  CXCL1-induced chemotaxis of neutrophils: reduced

## Cc1c(-c2cc3ccccc3n2Cc2ccc(F)cc2)nc2cc(C(=O)N3CCC[C@@H](N)C3)ccn12 [JBI-589, (R)-(3-aminopiperidin-1-yl)(2-(1-(4-fluorobenzyl)-1H-indol-2-yl)-3-methylimidazo[1,2-a]pyridin-7-yl)methanone]
LL2 tumors; LL2-bearing mice
  infiltration of tumor tissues with activated CD8+ and CD4+ T cells: increased infiltration
LL2 tumors; LL2-bearing mice, treated vs control
  frequency of LSK, GMP, CMP and MEP and their proliferation in spleens: No differences
LL2 tumors; LL2-bearing mice, 50 mg/kg, twice a day, daily, oral gavage
  primary tumor growth: markedly reduced
LL2 tumors; LL2-bearing mice, IVIS
  lung metastatic lesions: almost undetectable
LL2 tumors; LL2-bearing mice, JBI-589 50 mg/kg b.i.d. plus anti-CTLA-4 and anti-PD-1 antibodies
  inhibition of primary tumor growth by ICB on addition of JBI-589: significantly enhanced
LL2 tumors; LL2-bearing mice, flow cytometry
  presence of tumor-associated neutrophils: significant decrease
LL2 tumors; mouse, in vivo
  cellularity of the BM: did not affect
LL2
  viability of LL2 tumor cell line: No effect
B16F10
  viability of B16F10 tumor cell line: No effect
CXCR2 [7]
  CXCR2 receptor expression in Ly6G+ cells: significant down-regulation
[8]
  NET formation by BM and spleen neutrophils: unable to produce NETs
Histone H3
  PMA-induced citrullination of histone H3: inhibited PMA-induced citrullination of histone H3 in mouse neutrophils in a dose-dependent manner
[9]
  oral bioavailability: excellent oral bioavailability
M-MDSC, TAM, PMN-MDSC
  suppressive activity of M-MDSC, TAM and PMN-MDSC: did not affect suppressive activity
CXCR4 [10]
  CXCR4 receptor expression in Ly6G+ cells: but not CXCR4
Mouse neutrophils; in vitro, JBI-589
  toxicity in mouse neutrophils: without noticeable toxicity
M-MDSC, TAMs
  expression of genes encoding soluble factors involved in pro-tumorigenic effect: did not affect
Ly6G+ cells; JBI-589
  suppressive activity of Ly6G+ cells generated in vitro from HPC in the presence of TES: no effect
CXCR2 [11]
  CXCR2 expression on neutrophil: significantly downregulated
B16F10 tumors
  primary tumor growth: markedly reduced
BM neutrophils; in vitro, JBI-589
  CXCL1-induced migration of neutrophils: reduced
